Measurements as given in ChEMBL document CHEMBL3232879, “4,5,6,7-Tetrahydro-isoxazolo-[4,5-c]-pyridines as a new class of cytotoxic Hsp90 inhibitors” (Eur J Med Chem, 2014).

What was measured:
[1] = biological target: Histone deacetylase 1 (Homo sapiens, UniProt Q13547); assay: Inhibition of human HDAC-1 using RHKK(Ac) as substrate
[2] = test system: NCI-H460; assay: Cytotoxicity against human NCI-H460 cells assessed as growth inhibition after 72 hrs by sulforhodamine B assay; type: functional, cell-based; conditions: NCI-H460, 72 h
Method in brief: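 Log-phase NCI-H460 cells seeded, drug added 24 h later, exposed 72 h. Survival read by sulforhodamine B staining. IC50 fitted by curve analysis as the concentration halving cell number relative to untreated controls.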

[3] = biological target: Heat shock protein HSP 90-alpha (Homo sapiens, UniProt P07900); assay: Displacement of GM-FTC from Hsp90-alpha (unknown origin) after 4 hrs by fluorescence polarization assay
[4] = biological target: Histone deacetylase 2 (Homo sapiens, UniProt Q92769); assay: Inhibition of human HDAC-2 using RHKK(Ac) as substrate
[5] = biological target: Histone deacetylase 3/Nuclear receptor corepressor 2 (HDAC3/NCoR2) (Homo sapiens, UniProt O15379); assay: Inhibition of human HDAC-3/NCOR-2 using RHKK(Ac) as substrate; type: protein-complex assay
[6] = biological target: Histone deacetylase 4 (Homo sapiens, UniProt P56524); assay: Inhibition of human HDAC-4 using RHKK(Ac) as substrate
[7] = biological target: Histone deacetylase 5 (Homo sapiens, UniProt Q9UQL6); assay: Inhibition of human HDAC-5 using RHKK(Ac) as substrate
[8] = biological target: T1, Histone deacetylase 7 (Homo sapiens, UniProt Q8WUI4); assay: Inhibition of human HDAC-7 using RHKK(Ac) as substrate
T1 sequence (Q8WUI4 whole entry): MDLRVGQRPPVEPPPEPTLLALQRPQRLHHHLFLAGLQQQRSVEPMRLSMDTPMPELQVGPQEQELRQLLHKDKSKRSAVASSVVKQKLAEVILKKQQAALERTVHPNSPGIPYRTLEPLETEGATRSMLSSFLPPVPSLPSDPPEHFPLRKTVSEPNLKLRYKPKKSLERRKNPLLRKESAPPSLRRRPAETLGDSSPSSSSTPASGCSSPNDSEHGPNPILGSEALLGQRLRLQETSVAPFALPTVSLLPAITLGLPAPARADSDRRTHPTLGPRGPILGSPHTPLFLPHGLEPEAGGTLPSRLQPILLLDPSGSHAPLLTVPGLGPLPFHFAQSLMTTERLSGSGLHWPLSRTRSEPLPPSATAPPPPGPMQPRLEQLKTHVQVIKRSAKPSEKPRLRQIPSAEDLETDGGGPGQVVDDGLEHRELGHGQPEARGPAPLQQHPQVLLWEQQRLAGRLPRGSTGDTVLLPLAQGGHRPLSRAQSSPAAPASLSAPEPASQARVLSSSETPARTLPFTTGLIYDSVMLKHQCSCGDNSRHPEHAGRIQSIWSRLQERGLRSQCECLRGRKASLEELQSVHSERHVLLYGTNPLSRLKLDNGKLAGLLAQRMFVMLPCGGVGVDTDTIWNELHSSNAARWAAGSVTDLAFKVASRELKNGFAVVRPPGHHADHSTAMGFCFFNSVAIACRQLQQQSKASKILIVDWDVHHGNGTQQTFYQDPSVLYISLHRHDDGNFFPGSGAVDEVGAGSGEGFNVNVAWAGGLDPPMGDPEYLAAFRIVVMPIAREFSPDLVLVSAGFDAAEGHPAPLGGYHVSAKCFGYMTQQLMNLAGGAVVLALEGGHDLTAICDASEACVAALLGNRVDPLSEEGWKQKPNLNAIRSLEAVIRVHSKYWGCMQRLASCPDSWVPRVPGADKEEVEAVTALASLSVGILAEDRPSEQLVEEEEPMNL

[9] = biological target: T2, Histone deacetylase 8 (Homo sapiens, UniProt Q9BY41); assay: Inhibition of human HDAC-8 using RHK(Ac)K(Ac) as substrate
T2 sequence (Q9BY41 whole entry): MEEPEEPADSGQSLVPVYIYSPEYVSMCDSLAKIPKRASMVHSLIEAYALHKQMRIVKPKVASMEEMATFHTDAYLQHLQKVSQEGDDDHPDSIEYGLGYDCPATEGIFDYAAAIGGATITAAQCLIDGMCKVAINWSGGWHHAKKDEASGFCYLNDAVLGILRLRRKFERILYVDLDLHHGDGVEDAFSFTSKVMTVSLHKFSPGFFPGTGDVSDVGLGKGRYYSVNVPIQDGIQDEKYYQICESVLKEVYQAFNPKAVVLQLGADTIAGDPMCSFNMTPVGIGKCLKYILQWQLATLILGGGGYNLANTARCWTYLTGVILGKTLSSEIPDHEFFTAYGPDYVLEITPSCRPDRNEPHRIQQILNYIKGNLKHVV

[10] = biological target: T3, Polyamine deacetylase HDAC10 (Homo sapiens, UniProt Q969S8); assay: Inhibition of human HDAC-10 using RHKK(Ac) as substrate
T3 sequence (Q969S8 whole entry): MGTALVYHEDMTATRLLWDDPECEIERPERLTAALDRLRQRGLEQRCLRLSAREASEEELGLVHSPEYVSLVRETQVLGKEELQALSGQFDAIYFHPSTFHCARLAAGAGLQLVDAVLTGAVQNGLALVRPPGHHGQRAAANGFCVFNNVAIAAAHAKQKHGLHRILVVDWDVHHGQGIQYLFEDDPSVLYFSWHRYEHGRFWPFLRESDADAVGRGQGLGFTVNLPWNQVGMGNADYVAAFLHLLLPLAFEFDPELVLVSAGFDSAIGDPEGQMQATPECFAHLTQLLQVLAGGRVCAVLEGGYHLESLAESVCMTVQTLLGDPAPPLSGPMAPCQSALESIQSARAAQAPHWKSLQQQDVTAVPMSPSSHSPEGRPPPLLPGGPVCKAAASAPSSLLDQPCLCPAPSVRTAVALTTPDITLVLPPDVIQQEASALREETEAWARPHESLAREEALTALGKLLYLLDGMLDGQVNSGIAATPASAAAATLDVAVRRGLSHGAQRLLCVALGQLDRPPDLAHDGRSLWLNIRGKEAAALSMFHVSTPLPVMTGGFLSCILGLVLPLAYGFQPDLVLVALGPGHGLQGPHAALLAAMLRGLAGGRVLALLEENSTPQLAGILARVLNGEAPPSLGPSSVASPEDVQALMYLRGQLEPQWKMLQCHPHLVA

[11] = biological target: T4, Histone deacetylase 11 (Homo sapiens, UniProt Q96DB2); assay: Inhibition of human HDAC-11 using RHKK(Ac) as substrate
T4 sequence (Q96DB2 whole entry): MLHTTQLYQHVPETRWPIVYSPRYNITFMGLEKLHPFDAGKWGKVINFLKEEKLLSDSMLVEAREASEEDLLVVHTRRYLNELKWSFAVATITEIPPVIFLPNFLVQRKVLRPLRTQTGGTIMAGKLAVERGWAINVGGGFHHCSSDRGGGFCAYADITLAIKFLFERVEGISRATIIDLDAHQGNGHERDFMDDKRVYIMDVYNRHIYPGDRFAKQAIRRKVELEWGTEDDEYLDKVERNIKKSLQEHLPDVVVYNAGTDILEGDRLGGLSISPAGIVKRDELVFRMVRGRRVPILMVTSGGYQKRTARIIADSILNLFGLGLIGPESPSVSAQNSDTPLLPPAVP

Chain of Histone deacetylase 2 (Q92769 whole entry): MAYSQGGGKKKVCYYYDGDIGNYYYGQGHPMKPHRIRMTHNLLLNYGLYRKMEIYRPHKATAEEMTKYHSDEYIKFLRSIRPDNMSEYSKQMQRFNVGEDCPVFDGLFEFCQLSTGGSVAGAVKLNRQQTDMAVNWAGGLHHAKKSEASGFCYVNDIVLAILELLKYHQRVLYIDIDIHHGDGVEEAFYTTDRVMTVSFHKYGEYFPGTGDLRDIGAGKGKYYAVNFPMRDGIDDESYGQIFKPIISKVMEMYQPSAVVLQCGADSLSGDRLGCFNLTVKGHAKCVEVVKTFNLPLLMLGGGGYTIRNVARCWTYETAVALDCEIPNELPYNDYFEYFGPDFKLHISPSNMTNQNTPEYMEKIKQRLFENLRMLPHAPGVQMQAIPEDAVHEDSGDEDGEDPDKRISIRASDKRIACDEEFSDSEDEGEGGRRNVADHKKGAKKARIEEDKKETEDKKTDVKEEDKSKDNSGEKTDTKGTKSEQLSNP
Chain of Histone deacetylase 3/Nuclear receptor corepressor 2 (HDAC3/NCoR2) (O15379 whole entry): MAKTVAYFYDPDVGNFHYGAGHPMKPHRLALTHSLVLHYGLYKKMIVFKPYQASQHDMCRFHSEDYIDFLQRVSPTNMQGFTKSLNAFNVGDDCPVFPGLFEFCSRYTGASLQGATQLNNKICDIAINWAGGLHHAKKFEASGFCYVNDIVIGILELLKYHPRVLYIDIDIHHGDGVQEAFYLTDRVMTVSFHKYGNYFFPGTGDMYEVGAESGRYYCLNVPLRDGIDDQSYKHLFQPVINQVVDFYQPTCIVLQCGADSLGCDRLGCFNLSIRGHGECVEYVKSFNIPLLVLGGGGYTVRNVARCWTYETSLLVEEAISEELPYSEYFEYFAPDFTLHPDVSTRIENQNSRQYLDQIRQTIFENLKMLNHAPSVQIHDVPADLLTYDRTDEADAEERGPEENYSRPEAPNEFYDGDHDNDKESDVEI
Chain of Histone deacetylase 3/Nuclear receptor corepressor 2 (HDAC3/NCoR2) (Q9Y618 whole entry, further chain): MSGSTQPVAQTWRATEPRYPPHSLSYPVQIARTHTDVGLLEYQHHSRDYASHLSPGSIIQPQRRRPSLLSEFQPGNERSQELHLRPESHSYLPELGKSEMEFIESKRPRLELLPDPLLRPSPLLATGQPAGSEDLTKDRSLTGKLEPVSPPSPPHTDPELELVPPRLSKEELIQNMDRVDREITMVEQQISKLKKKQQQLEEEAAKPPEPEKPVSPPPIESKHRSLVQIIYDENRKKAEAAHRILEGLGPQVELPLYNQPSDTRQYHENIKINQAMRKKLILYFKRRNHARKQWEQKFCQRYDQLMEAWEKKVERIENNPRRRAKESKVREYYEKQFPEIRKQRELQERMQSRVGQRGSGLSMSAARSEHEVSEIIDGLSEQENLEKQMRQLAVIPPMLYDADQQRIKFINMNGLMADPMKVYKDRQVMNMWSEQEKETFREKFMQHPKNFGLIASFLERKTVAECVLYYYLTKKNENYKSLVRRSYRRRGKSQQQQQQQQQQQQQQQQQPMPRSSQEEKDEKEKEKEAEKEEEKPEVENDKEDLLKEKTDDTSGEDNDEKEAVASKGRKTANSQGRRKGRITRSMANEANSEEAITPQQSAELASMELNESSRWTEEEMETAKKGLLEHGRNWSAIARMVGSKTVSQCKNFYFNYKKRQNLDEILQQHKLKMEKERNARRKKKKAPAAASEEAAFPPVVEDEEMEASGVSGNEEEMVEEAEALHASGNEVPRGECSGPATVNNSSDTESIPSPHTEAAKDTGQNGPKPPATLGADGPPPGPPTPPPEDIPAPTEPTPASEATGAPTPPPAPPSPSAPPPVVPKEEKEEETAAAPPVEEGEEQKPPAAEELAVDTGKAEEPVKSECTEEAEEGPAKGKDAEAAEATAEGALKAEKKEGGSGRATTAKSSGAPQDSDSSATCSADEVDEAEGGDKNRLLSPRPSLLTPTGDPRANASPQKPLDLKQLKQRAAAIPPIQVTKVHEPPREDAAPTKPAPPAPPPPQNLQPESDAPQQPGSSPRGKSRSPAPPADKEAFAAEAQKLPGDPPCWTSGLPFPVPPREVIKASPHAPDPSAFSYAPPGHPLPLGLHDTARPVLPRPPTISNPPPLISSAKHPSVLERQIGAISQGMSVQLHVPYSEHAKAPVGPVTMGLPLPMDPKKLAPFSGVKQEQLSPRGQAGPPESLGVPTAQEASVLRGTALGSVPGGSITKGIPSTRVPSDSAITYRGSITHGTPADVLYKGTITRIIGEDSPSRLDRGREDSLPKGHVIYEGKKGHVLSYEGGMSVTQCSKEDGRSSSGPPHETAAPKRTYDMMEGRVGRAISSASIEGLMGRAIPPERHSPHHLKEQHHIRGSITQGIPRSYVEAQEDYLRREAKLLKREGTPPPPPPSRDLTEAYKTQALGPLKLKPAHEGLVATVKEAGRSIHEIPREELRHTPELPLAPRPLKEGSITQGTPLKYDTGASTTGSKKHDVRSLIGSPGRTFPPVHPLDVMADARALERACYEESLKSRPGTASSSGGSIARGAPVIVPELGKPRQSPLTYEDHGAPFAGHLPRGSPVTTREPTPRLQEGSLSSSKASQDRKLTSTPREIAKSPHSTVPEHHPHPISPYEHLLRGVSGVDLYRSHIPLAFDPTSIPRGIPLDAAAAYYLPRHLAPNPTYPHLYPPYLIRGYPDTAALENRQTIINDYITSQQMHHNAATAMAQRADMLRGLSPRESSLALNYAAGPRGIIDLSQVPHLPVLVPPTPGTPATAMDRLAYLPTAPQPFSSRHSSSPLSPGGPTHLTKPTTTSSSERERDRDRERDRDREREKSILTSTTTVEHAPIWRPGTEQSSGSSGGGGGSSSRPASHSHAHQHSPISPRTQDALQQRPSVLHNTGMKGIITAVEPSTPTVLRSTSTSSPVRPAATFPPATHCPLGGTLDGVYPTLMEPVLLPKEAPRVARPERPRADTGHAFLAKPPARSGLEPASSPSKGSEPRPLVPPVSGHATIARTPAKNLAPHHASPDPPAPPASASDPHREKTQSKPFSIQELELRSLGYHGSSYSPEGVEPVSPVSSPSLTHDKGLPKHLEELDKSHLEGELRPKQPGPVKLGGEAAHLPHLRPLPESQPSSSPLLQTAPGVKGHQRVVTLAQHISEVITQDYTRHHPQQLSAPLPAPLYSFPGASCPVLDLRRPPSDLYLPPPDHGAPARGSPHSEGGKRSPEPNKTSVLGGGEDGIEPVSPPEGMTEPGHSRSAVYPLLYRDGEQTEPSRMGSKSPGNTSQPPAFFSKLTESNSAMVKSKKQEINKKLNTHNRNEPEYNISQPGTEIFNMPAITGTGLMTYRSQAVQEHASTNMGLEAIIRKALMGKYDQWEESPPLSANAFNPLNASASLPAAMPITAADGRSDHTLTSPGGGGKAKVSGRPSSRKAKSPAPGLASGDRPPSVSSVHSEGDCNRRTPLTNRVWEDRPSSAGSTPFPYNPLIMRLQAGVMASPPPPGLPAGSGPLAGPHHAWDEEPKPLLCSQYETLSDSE
Chain of Histone deacetylase 4 (P56524 whole entry): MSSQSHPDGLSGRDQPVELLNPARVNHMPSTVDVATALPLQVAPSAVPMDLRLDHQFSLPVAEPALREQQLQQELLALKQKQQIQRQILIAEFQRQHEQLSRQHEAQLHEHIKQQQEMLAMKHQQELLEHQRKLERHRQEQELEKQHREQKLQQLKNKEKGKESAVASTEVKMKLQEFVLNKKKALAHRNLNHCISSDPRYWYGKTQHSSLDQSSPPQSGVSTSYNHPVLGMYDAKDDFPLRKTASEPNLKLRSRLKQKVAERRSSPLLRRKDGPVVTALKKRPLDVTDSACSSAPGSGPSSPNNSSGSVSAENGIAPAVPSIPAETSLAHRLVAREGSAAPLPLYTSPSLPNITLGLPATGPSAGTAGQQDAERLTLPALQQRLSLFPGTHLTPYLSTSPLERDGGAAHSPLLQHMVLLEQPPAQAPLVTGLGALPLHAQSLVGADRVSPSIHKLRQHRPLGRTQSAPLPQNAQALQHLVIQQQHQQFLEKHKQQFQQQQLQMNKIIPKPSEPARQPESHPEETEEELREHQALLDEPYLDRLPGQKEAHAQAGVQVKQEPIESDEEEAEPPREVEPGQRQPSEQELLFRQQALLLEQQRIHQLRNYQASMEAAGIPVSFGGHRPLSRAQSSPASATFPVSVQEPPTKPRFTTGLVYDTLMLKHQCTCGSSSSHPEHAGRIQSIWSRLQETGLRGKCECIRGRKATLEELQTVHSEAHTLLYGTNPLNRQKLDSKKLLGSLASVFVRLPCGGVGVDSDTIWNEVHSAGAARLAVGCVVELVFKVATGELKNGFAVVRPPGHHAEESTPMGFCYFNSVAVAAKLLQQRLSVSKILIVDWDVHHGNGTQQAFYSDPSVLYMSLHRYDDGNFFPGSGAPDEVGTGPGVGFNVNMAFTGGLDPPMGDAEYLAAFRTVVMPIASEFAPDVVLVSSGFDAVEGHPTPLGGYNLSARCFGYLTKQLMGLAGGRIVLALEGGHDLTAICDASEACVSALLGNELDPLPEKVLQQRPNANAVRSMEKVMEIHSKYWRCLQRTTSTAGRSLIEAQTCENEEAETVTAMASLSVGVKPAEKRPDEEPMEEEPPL
Chain of Histone deacetylase 1 (Q13547 whole entry): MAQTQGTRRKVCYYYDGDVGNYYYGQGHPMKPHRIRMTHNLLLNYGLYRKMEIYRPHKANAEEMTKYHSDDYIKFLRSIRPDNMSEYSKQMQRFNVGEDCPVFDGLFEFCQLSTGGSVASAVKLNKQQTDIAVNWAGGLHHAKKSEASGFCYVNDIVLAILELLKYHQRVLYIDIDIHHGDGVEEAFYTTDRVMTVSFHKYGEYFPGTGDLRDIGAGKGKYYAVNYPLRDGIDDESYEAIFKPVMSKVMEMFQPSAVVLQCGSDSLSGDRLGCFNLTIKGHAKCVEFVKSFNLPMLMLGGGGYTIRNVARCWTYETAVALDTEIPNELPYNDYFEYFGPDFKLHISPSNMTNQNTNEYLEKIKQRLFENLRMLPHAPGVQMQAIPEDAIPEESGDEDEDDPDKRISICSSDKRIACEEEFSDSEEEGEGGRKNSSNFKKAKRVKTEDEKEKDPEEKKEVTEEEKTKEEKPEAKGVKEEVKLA

## CC(C)c1cc(C(=O)N2CCc3onc(C(=O)NCCCCCCC(=O)NO)c3C2)c(O)cc1O
[1]
  IC50: 2.03 µM
[2]
  IC50: 3.9 µM
[3]
  IC50: 0.033 µM
[4]
  IC50: 9.49 µM
[5]
  IC50: 4.23 µM
[6]
  IC50: 75.9 µM
[7]
  IC50: 1.58 µM
[8]
  IC50: 2.51 µM
[9]
  IC50: 1.76 µM
[10]
  IC50: 0.886 µM
[11]
  IC50: 0.521 µM
